Data from ChEMBL document CHEMBL4334446, “Evaluating the effects of fluorine on biological properties and metabolic stability of some antitubulin 3-substituted 7-phenyl-pyrroloquinolinones” (Eur J Med Chem, 2019).
pIC50: −log10 of the molar value.

Legend:
[1] = Growth inhibition of human DND41 cells incubated for 72 hrs by MTT assay; type: functional; conditions: DND41, 72 h
Summary of the method: (§1)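 Leukemia lines were grown in RPMI-1640; the CEM^Vbl-100 medium also contained 100 ng/mL vinblastine. Cells were seeded at 8 × 10³ per well and left 18 h at 37 °C, 5% CO2. Medium was then replaced with fresh medium holding graded compound concentrations (DMSO stocks), in triplicate, for 72 h. Viability was read by MTT, and GI50 = concentration inhibiting proliferation 50%.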

Jurkat = test: Growth inhibition of human Jurkat cells incubated for 72 hrs by MTT assay; type: functional; summary of the method: as §1
HL-60 = test: Growth inhibition of human HL60 cells incubated for 72 hrs by MTT assay; type: functional; conditions: HL-60, 72 h; summary of the method: as §1
RS4-11 = test: Growth inhibition of human RS4:11 cells incubated for 72 hrs by MTT assay; type: functional; conditions: RS4-11, 72 h; summary of the method: as §1
MCF7 = test: Growth inhibition of human MCF7 cells incubated for 72 hrs by MTT assay; type: functional; conditions: MCF7, 72 h
MDA-MB-231 = test: Growth inhibition of human MDA-MB-231 cells incubated for 72 hrs by MTT assay; type: functional; conditions: MDA-MB-231, 72 h
MDA-MB-468 = test: Growth inhibition of human MDA-MB-468 cells incubated for 72 hrs by MTT assay; type: functional; conditions: MDA-MB-468, 72 h
HeLa = test: Growth inhibition of human HeLa cells incubated for 72 hrs by MTT assay; type: functional
A-375 = test: Growth inhibition of human A375 cells incubated for 72 hrs by MTT assay; type: functional; conditions: A-375, 72 h
A2058 = test: Growth inhibition of human A2058 cells incubated for 72 hrs by MTT assay; type: functional; conditions: A2058, 72 h
HT-29 = test: Growth inhibition of human HT-29 cells incubated for 72 hrs by MTT assay; type: functional; conditions: HT-29, 72 h
[2] = Growth inhibition of human PBL cells incubated for 72 hrs by MTT assay; type: cell-based; conditions: PBL cells (peripheral blood lymphocytes)
Summary of the method: (§2)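 PBL from healthy donors were isolated on a Lymphoprep gradient, held overnight in RPMI-1640 with 10% FBS, and the non-adherent cells resuspended at 5 × 10^5 cells/mL. Proliferating cultures got 2.5 µg/mL PHA; resting cultures got none. Compound was added at several concentrations for 72 h and viability read by MTT. GI50 reported as mean ± SEM of three experiments.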

[3] = Growth inhibition of PHA-stimulated human PBL cells incubated for 72 hrs by MTT assay; type: cell-based; conditions: PHA-stimulated PBL cells (peripheral blood lymphocytes); summary of the method: as §2
CCRF-CEM = test: Growth inhibition of human CEM cells incubated for 72 hrs by MTT assay; type: functional; summary of the method: as §1
[4] = Growth inhibition of multidrug-resistant human CEM/VBL100 cells incubated for 72 hrs by MTT assay; type: functional; conditions: CEM/VBL100, 72 h; summary of the method: as §1
[5] = Metabolic stability in human liver microsomes assessed as parent compound decline at 10 uM incubated for 60 mins in presence of NADPH by HPLC analysis; type: ADME, Microsome; conditions: read-out: Drug degradation
Summary of the method: (§3)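 Compound (10 µM) was incubated 0 or 60 min at 37 °C with pooled HLMs (1 mg/mL), with or without 1 mM NADPH, or in buffer only (0.1 M KH2PO4 pH 7.4). Reactions were stopped with ice-cold acetonitrile. Remaining parent was measured by HPLC-fluorescence relative to 0 min; mean ± SD, n = 3.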

[6] = Selectivity ratio of GI50 for human PBL cells to GI50 for human Jurkat cells incubated for 72 hrs by MTT assay
Summary of the method: (§4)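 Leukemia cells (CEM, DND-41, Jurkat) were grown in RPMI-1640 at 8×10³ cells/well and left 18 h. Donor PBL were gradient-separated, held overnight in RPMI-1640/10% FBS, and non-adherent cells set at 5×10^5 cells/mL without PHA (resting). Both were exposed 72 h to graded concentrations, read by MTT. The ratio is PBL GI50 over leukemia GI50.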

[7] = Metabolic stability in human liver microsomes assessed as parent compound decline at 10 uM incubated for 60 mins in absence of NADPH by HPLC analysis; type: ADME, Microsome; conditions: read-out: Drug degradation; summary of the method: as §3
[8] = Selectivity ratio of GI50 for human PBL cells to GI50 for human DND41 cells incubated for 72 hrs by MTT assay; summary of the method: as §4
[9] = Selectivity ratio of GI50 for human PBL cells to GI50 for human CEM cells incubated for 72 hrs by MTT assay; type: functional; summary of the method: as §4
[10] = Selectivity ratio of GI50 for PHA-stimulated human PBL cells to GI50 for human Jurkat cells incubated for 72 hrs by MTT assay
Summary of the method: (§5)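 Leukemia cells (CEM, DND-41, Jurkat) were grown in RPMI-1640 at 8×10³ cells/well and left 18 h. Donor PBL were gradient-separated, held overnight, and non-adherent cells set at 5×10^5 cells/mL with 2.5 µg/mL PHA. Both were exposed 72 h at 37 °C to graded compound concentrations, read by MTT. The ratio is PBL GI50 over leukemia GI50.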

[11] = Selectivity ratio of GI50 for PHA-stimulated human PBL cells to GI50 for human DND41 cells incubated for 72 hrs by MTT assay; summary of the method: as §5
[12] = Selectivity ratio of GI50 for PHA-stimulated human PBL cells to GI50 for human CEM cells incubated for 72 hrs by MTT assay; summary of the method: as §5
Tubulin = Tubulin (Bos taurus, UniProt Q6B856+Q862L2+Q862F3); test: Inhibition of bovine brain tubulin polymerization preincubated for 15 mins followed by GTP addition and measured for 20 mins by turbidimetry-based spectrophotometric method
Summary of the method: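 Bovine brain tubulin (10 µM) was preincubated with varying compound concentrations in 0.8 M monosodium glutamate, pH 6.6, for 15 min at 30 °C, then cooled to 0 °C. GTP was added to 0.4 mM final and the mix warmed to 30 °C. Turbidity was followed at 350 nm. IC50 = concentration inhibiting extent of assembly 50% after 20 min.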

Tubulin (Bos taurus) = Tubulin (Bos taurus) (UniProt Q6B856+Q862L2+Q862F3); test: Inhibition of [3H]colchicine binding to bovine brain tubulin at 5 uM relative to control
Summary of the method: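 Bovine brain tubulin at 1 µM was incubated with 5 µM [3H]colchicine and the test compound at 5 µM. Inhibition of colchicine binding was measured relative to a control.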

[13] = Time-dependent metabolic stability in human liver microsomes at 10 uM incubated for 30 mins in presence of NADPH by HPLC analysis; type: ADME, Microsome; conditions: 0.5 h
Summary of the method: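 Pooled mixed-gender HLMs (0.5 mg/mL) plus 1 mM NADPH in 0.1 M KH₂PO₄ pH 7.4, compound 10 μM final, 37 °C. Reaction started with microsomes after 3-min equilibration. Stopped with ice-cold acetonitrile at 0, 2, 5, 15, 30 min, then HPLC-fluorescence of supernatant. Percent remaining vs 0 min (mean ± SD, n = 3). Half-life = 0.693/k from linear regression of Ln % remaining vs time.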

[14] = Metabolic stability in human liver microsomes at 10 uM incubated for 30 mins in phosphate buffer at pH 7.4 by HPLC analysis; type: ADME, Microsome; conditions: pH 7.4, 0.5 h
Summary of the method: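 Test compound (10 μM, final) incubated at 37 °C with pooled mixed-gender HLMs (0.5 mg/mL) in 0.1 M KH₂PO₄ pH 7.4 without NADPH. Sampled at 0 and 30 min, quenched with ice-cold acetonitrile, centrifuged, supernatant analysed by HPLC with fluorescence detection (ex 344/em 493 nm). Percent remaining calculated from peak area relative to 0 min; mean ± SD, n = 3.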

[15] = Metabolic stability in human liver microsomes assessed as half life at 10 uM incubated for 30 mins in presence of NADPH by HPLC analysis; type: ADME, Microsome
Summary of the method: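 Compound (10 µM) was incubated at 37 °C with 0.5 mg/mL pooled HLMs and 1 mM NADPH in 0.1 M KH2PO4 pH 7.4, sampled at 0, 2, 5, 15 and 30 min. Controls without NADPH, or buffer only, ran 0 and 30 min. Parent was quantified by HPLC-fluorescence as % of the 0 min level, n = 3. t1/2 = 0.693/k, with k from regression of ln % remaining versus time.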

[16] = Metabolic stability in human liver microsomes at 10 uM incubated for 15 mins in presence of NADPH and non-selective CYP inhibitor quercetin by HPLC analysis; type: ADME, Microsome; conditions: 0.25 h
Summary of the method: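 Compound (10 µM) was incubated 0 and 15 min at 37 °C with pooled HLMs and 1 mM NADPH in 0.1 M KH2PO4 pH 7.4, with or without 100 µM quercetin. Parent remaining was measured by HPLC-fluorescence relative to 0 min; mean ± SD, n = 3.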

[17] = Stability in phosphate buffer at pH 7.4 at 10 uM incubated for 30 mins by HPLC analysis; type: physicochemical; conditions: pH 7.4, 0.5 h
Summary of the method: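 No microsomes or NADPH: compound (10 μM final) held in 0.1 M KH₂PO₄ pH 7.4 at 37 °C. Samples taken at 0 and 30 min, quenched with ice-cold acetonitrile, centrifuged, analysed by HPLC with fluorescence detection. Percent parent remaining relative to 0 min; mean ± SD, n = 3.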

Compound | GI50 [1] | GI50 (Jurkat) | GI50 (HL-60) | GI50 (RS4-11) | GI50 (MCF7) | GI50 (MDA-MB-231) | GI50 (MDA-MB-468) | GI50 (HeLa) | GI50 (A-375) | GI50 (A2058) | GI50 (HT-29) | GI50 at 72 h [2] | GI50 at 72 h [3] | GI50 (CCRF-CEM) | GI50 [4] | metabolised at 1 h, 10 µM [5] | RatioGI50 [6] | metabolised at 1 h, 10 µM [7] | IC50 (Tubulin) | inhibition (Tubulin (Bos taurus)) | pIC50 (Tubulin) | other results
O=C(Oc1cc(-c2ccccc2)nc2ccc3[nH]ccc3c12)c1ccccc1F | 2420 nM | 324 nM | 2310 nM | 697 nM | 3460 nM | 5590 nM | 1320 nM | 501 nM | 2550 nM | 1490 nM | 216 nM | – | – | – | – | – | – | – | – | – | – | –
O=C(c1ccccc1)n1ccc2c3c(=O)cc(-c4ccccc4)[nH]c3ccc21 | – | 16 nM | 2 nM | 0.3 nM | 0.2 nM | – | – | 0.2 nM | – | – | 0.1 nM | > 100000 nM | 2700 nM | 2.5 nM | 3.1 nM | 20% | 10000 - 30000 | 20% | – | – | – | RatioGI50 [8]: 10000 - 30000; RatioGI50 [9]: 10000 - 30000; RatioGI50 [10]: 10000 - 30000; RatioGI50 [11]: 10000 - 30000; RatioGI50 [12]: 10000 - 30000
CCn1ccc2c3c(=O)cc(-c4ccc(F)cc4)[nH]c3ccc21 | 477 nM | 334 nM | 1440 nM | 293 nM | 51.3 nM | 206 nM | 43 nM | 340 nM | 69.8 nM | 1180 nM | 447 nM | – | – | – | – | – | – | – | 3700 nM | 12% | – | Stability [13]: Unstable; Stability [14]: Stable; half-life at 10 µM [15]: 10.6 min; Stability [16]: Stable; Stability [17]: Stable
O=C(c1ccccc1F)n1ccc2c3c(=O)cc(-c4ccccc4)[nH]c3ccc21 | 240 nM | 53.7 nM | 276 nM | 120 nM | 1080 nM | 3030 nM | 70 nM | 9.3 nM | 332 nM | 322 nM | 26.6 nM | – | – | – | – | 20% | – | 20% | 1300 nM | 34% | – | –
CCn1ccc2c3c(=O)cc(-c4cccc(F)c4)[nH]c3ccc21 | 0.13 nM | 0.11 nM | 0.08 nM | 0.07 nM | 52.7 nM | 69 nM | 15 nM | 0.7 nM | 11.4 nM | 3.5 nM | 0.9 nM | 31300 nM | 10800 nM | 2.2 nM | 0.8 nM | – | 10000 - 30000 | – | – | 83% | 6.08 to 6.11 | Stability [13]: Unstable; Stability [14]: Stable; half-life at 10 µM [15]: 11.8 min; Stability [16]: Stable; Stability [17]: Stable; RatioGI50 [8]: 10000 - 30000; RatioGI50 [9]: 10000 - 30000; RatioGI50 [10]: 10000 - 30000; RatioGI50 [11]: 10000 - 30000; RatioGI50 [12]: 10000 - 30000
